# Results taken from ChEMBL document CHEMBL1177762, “Identification of a sulfonamide series of CCR2 antagonists” (Bioorg Med Chem Lett, 2010).
# Legend:
# [1] = biological target: T1, C-C chemokine receptor type 2 (Homo sapiens, UniProt P41597); experiment: Antagonist activity at human CCR2 expressed in CHO cells assessed as inhibition of MCP1-induced [35S]-GTPgammaS binding after 3 hrs; type: functional, cell-based
# Target sequence in this assay (P41597 whole entry): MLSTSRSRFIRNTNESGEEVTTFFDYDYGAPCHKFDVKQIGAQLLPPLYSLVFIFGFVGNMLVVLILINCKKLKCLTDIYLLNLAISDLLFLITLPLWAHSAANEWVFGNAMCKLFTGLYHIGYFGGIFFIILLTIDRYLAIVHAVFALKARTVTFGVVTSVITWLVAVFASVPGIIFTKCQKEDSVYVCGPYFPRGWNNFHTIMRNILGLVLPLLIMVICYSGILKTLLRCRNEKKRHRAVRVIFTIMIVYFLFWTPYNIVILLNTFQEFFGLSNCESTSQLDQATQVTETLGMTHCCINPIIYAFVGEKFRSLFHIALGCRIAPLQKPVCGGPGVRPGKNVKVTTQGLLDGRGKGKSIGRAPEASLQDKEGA
# [2] = biological target: T1, C-C chemokine receptor type 2; experiment: Antagonist activity at CCR2 in human THP1 cells assessed as inhibition of CCL2-induced chemotaxis at 1 uM in presence of 0.1% human serum; type: functional, cell-based; conditions: THP-1
# In short: (§1)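 Boyden chamber (48-well) chemotaxis of THP-1 cells stimulated with CCL2. Foetal bovine serum or human serum was added to the assay buffer.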
# Target sequence in this assay (P41597 whole entry, looked up): as the sequence (P41597 whole entry) above
# [3] = biological target: T1, C-C chemokine receptor type 2; experiment: Antagonist activity at CCR2 in human THP1 cells assessed as inhibition of CCL2-induced chemotaxis at 1 uM in presence of 1% human serum; type: functional, cell-based; conditions: THP-1; in short: as §1
# Target sequence in this assay (P41597 whole entry, looked up): as the sequence (P41597 whole entry) above
# [4] = Lipophilicity, log D of the compound; type: physicochemical; conditions: octanol/water
# [5] = biological target: T2, C-C chemokine receptor type 1 (Homo sapiens, UniProt P32246); experiment: Antagonist activity at human CCR1 assessed as inhibition of MIP-1-alpha-induced [35S]-GTPgammaS binding after 3 to 4 hrs; type: functional
# T2 sequence (P32246 whole entry): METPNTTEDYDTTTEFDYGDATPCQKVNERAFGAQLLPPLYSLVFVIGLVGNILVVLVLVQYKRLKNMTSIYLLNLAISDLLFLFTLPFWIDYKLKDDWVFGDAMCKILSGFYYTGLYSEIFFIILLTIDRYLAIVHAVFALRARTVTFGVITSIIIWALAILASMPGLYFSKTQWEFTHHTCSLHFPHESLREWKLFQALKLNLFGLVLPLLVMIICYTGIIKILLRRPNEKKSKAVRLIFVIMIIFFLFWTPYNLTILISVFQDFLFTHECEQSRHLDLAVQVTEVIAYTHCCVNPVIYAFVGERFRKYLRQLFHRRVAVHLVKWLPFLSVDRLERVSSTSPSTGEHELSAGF
# [6] = biological target: C-C chemokine receptor type 2 (Mus musculus, UniProt P51683); experiment: Antagonist activity at mouse CCR2; type: functional
# [7] = biological target: C-C chemokine receptor type 1 (Homo sapiens) (UniProt P32246); experiment: Antagonist activity at human CCR1
# [8] = Oral bioavailability in rat; type: ADME, organism-based; conditions: in vivo
# [9] = Half life in iv dosed in rat; type: ADME, organism-based; conditions: in vivo
# [10] = Clearance in rat; type: ADME, organism-based; conditions: in vivo
# Rattus norvegicus = organism: Rattus norvegicus; experiment: Volume of distribution in rat; type: ADME, organism-based; conditions: in vivo
# Cytochrome P450 1A2 = biological target: T3, Cytochrome P450 1A2 (Homo sapiens, UniProt P05177); experiment: Inhibition of CYP1A2; type: ADME
# T3 sequence (P05177 whole entry): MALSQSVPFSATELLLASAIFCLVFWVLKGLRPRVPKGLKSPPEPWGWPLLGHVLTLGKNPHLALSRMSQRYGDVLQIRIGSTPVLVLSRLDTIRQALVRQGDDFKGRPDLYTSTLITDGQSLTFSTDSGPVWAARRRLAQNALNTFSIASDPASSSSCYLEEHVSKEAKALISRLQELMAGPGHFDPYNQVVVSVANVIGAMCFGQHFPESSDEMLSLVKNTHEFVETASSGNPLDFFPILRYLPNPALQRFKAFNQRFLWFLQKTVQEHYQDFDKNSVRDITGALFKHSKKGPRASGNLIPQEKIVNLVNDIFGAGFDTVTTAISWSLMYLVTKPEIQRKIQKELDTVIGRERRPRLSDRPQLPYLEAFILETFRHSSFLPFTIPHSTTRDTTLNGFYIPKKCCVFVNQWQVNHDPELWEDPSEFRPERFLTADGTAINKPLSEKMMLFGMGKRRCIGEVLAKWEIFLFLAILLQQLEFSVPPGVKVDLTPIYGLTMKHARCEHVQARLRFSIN
# Cytochrome P450 2C19 = Cytochrome P450 2C19 (Homo sapiens, UniProt P33261); experiment: Inhibition of CYP2C19; type: ADME
# Cytochrome P450 2C9 = Cytochrome P450 2C9 (Homo sapiens, UniProt P11712); experiment: Inhibition of CYP2C9; type: ADME
# Cytochrome P450 2D6 = Cytochrome P450 2D6 (Homo sapiens, UniProt P10635); experiment: Inhibition of CYP2D6; type: ADME
# Cytochrome P450 3A4 = Cytochrome P450 3A4 (Homo sapiens, UniProt P08684); experiment: Inhibition of CYP3A4; type: ADME
# [11] = Half life in po dosed in rat; type: ADME, organism-based; conditions: in vivo
# [12] = biological target: T4, C-C chemokine receptor type 4 (Homo sapiens, UniProt P51679); experiment: Antagonist activity at CCR4; type: functional
# T4 sequence (P51679 whole entry): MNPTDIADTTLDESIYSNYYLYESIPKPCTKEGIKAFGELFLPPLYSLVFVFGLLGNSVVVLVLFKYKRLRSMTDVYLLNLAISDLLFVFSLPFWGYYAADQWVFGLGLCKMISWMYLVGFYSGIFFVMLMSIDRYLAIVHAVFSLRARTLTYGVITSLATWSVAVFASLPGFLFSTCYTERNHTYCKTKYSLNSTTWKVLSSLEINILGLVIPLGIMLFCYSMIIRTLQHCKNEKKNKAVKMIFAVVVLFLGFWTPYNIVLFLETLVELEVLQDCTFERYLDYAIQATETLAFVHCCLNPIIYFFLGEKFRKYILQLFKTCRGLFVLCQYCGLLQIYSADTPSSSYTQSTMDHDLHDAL
# [13] = biological target: T5, C-C chemokine receptor type 5 (Homo sapiens, UniProt P51681); experiment: Antagonist activity at CCR5; type: functional
# [14] = biological target: T1, C-C chemokine receptor type 2; experiment: Antagonist activity at CCR2 in human THP1 cells assessed as inhibition of CCL2-induced chemotaxis at 10 uM in presence of 1% human serum; type: functional, cell-based; conditions: THP-1; in short: as §1
# Target sequence in this assay (P41597 whole entry, looked up): as the sequence (P41597 whole entry) above
# [15] = biological target: Voltage-gated inwardly rectifying potassium channel KCNH2 (Homo sapiens, UniProt Q12809); experiment: Binding affinity to human ERG by fluorescence-polarization binding assay
# [16] = biological target: T5, C-C chemokine receptor type 5; experiment: Antagonist activity at CCR5 at 10 uM; type: functional; design: scale not given: the % may be the effect or the level left
# Target sequence in this assay (P51681 whole entry, looked up): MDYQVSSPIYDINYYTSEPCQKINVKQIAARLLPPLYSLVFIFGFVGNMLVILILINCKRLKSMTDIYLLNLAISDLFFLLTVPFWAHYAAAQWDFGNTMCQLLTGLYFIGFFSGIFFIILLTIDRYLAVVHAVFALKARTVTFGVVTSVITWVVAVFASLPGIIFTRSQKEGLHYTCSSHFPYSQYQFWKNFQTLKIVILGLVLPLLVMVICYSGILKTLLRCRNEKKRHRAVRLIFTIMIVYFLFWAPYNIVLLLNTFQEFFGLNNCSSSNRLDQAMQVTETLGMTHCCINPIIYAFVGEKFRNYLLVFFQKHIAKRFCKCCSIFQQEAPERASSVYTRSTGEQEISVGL
# [17] = biological target: C-C chemokine receptor type 1 (Homo sapiens) (UniProt P32246); experiment: Antagonist activity at CCR1
# Chain of Cytochrome P450 2C19 (P33261 whole entry): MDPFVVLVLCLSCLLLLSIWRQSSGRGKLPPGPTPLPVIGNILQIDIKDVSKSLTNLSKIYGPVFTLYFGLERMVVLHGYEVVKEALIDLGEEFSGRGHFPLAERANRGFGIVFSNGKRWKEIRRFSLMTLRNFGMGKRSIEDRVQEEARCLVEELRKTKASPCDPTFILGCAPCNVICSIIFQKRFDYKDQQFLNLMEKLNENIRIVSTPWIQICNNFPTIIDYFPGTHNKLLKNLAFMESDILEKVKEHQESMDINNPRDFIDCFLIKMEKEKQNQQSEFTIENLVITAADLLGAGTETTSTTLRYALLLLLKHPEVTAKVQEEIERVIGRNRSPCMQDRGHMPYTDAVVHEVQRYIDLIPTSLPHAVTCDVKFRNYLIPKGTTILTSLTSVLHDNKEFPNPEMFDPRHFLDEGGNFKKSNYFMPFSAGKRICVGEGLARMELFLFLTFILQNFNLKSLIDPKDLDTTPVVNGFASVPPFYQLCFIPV
# Chain of Cytochrome P450 2D6 (P10635 whole entry): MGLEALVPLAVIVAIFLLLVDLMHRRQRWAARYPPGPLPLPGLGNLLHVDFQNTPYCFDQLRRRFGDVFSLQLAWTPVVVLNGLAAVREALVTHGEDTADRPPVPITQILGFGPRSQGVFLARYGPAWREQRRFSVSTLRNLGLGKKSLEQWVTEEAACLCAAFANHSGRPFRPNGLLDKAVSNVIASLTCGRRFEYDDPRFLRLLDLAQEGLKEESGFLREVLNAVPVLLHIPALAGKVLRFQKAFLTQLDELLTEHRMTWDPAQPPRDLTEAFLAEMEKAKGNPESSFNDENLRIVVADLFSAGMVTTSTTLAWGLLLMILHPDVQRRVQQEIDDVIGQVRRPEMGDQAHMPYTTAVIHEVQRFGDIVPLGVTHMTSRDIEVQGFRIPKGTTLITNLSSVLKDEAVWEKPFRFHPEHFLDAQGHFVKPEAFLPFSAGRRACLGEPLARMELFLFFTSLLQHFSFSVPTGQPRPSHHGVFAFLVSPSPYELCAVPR
# Chain of C-C chemokine receptor type 2 (Mus musculus, UniProt P51683) (P51683 whole entry): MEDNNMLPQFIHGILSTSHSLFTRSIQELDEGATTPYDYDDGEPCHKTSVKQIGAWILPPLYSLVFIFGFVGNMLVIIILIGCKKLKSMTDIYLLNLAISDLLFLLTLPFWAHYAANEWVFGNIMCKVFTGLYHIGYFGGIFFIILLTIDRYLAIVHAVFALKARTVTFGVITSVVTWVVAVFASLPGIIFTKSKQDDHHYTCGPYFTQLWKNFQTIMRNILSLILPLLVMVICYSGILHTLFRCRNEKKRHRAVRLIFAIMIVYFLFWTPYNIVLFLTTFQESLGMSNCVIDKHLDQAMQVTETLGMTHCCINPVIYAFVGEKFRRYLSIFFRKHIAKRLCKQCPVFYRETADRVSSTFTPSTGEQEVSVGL
# Chain of Cytochrome P450 3A4 (P08684 whole entry): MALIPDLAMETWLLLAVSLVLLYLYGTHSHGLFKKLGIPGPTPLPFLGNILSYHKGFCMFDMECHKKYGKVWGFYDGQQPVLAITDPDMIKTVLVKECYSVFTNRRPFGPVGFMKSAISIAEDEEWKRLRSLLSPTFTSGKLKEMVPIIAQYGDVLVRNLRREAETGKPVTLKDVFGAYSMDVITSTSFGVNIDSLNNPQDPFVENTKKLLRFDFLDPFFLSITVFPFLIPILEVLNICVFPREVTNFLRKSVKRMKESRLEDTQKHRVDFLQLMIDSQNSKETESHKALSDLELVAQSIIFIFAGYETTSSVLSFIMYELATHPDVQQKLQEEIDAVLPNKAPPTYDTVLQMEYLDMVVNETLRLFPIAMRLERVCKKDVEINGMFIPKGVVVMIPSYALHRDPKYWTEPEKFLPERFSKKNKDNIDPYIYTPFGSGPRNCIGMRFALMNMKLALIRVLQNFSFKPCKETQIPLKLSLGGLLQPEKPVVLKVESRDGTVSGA
# Chain of Cytochrome P450 2C9 (P11712 whole entry): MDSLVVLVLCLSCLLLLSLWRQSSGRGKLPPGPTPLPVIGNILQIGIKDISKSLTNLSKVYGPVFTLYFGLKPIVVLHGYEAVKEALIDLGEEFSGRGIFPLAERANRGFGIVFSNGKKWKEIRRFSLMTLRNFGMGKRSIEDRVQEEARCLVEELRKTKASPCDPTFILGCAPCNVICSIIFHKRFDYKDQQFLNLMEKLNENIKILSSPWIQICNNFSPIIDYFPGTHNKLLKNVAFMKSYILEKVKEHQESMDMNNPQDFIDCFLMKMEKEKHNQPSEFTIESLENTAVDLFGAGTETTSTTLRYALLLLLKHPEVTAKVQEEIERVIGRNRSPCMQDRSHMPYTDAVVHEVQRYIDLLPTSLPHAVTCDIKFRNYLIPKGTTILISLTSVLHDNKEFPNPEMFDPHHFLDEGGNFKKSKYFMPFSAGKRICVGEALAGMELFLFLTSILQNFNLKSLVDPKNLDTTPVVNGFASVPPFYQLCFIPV
# Chain of Voltage-gated inwardly rectifying potassium channel KCNH2 (Q12809 whole entry): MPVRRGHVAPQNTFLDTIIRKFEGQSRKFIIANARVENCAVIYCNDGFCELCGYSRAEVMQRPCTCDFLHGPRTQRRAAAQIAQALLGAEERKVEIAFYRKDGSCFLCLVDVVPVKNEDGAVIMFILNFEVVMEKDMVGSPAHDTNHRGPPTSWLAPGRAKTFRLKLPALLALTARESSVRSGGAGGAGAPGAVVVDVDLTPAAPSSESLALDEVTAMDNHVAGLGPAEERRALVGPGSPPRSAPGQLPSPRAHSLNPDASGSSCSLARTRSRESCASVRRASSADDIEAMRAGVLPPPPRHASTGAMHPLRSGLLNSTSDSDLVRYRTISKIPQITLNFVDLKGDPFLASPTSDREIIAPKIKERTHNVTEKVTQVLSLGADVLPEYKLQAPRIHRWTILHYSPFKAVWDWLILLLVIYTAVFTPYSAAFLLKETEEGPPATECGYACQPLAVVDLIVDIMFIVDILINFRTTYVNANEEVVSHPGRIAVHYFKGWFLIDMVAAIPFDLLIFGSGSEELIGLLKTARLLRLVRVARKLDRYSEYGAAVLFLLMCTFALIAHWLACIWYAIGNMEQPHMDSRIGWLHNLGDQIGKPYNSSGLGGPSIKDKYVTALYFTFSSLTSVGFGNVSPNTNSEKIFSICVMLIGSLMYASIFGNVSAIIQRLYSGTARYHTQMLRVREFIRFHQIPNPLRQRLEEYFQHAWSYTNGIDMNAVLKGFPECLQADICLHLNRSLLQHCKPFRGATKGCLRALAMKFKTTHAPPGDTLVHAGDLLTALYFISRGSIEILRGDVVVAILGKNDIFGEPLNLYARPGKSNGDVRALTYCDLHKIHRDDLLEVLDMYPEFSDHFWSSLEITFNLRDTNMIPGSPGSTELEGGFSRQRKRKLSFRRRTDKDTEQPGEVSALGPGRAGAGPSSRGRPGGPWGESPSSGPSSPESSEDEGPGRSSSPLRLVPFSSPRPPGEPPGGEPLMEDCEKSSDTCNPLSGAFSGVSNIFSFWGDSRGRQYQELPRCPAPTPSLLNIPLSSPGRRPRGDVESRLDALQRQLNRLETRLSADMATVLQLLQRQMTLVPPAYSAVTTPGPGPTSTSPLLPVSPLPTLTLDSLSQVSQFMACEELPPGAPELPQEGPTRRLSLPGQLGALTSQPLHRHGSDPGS
smiles,measurement,setting,value
O=C(O)c1cccc(Oc2ncc(Cl)cc2NS(=O)(=O)c2ccc(Cl)c(Cl)c2)c1,Ki,[1],1.58 nM
same,inhibition,[2],42%
same,inhibition,[3],33%
same,logD,[4],0.44
O=C(O)c1ccccc1Oc1ccccc1NS(=O)(=O)c1ccc(Cl)cc1,Ki,[1],251 nM
same,Ki,[5],316 nM
same,Ki,[6],2000 nM
O=C(O)c1ccccc1Oc1cnccc1NS(=O)(=O)c1ccc(Cl)c(Cl)c1,Ki,[1],50.1 nM
same,inhibition,[2],15%
same,inhibition,[3],0%
O=C(O)c1ccccc1Oc1ncccc1NS(=O)(=O)c1ccc(Cl)c(Cl)c1,Ki,[1],31.6 nM
same,inhibition,[2],60%
same,inhibition,[3],41%
O=C(O)c1ccccc1Oc1c(Cl)cccc1NS(=O)(=O)c1ccc(Cl)cc1,Ki,[1],398 nM
same,Ki,[7],501 nM
O=C(O)c1ccccc1Oc1ccc(Cl)cc1NS(=O)(=O)c1ccc(Cl)s1,Ki,[1],5.01 nM
O=C(O)c1ccccc1Oc1ccc(C(F)(F)F)cc1NS(=O)(=O)c1ccc(Cl)cc1,Ki,[1],794 nM
same,Ki,[5],501 nM
same,Ki,[6],1580 nM
O=S(=O)(Nc1cc(Cl)cnc1Oc1cccnn1)c1ccc(Cl)c(Cl)c1,Ki,[1],200 nM
O=C(O)c1ccccc1Oc1ccc(Cl)cc1NS(=O)(=O)c1cccc(Cl)c1,Ki,[1],7.94 nM
O=S(=O)(Nc1cc(Cl)cnc1Oc1cncc(Cl)c1)c1ccc(Cl)c(Cl)c1,Ki,[1],12.6 nM
same,inhibition,[2],55%
same,inhibition,[3],0%
same,logD,[4],3.1
same,bioavailability,[8],58%
same,half-life,[9],1.2 h
same,clearance,[10],2.4 mL/min/kg
same,Vd,Rattus norvegicus,0.2 L/kg
same,IC50,Cytochrome P450 1A2,> 100000 nM
same,IC50,Cytochrome P450 2C19,6610 nM
same,IC50,Cytochrome P450 2C9,1070 nM
same,IC50,Cytochrome P450 2D6,> 100000 nM
same,IC50,Cytochrome P450 3A4,437 nM
O=C(O)c1ccccc1Oc1ccc(Cl)cc1NS(=O)(=O)c1ccccc1,Ki,[1],158 nM
O=C(O)c1ccccc1Oc1c(F)cc(C(F)(F)F)cc1NS(=O)(=O)c1ccc(Cl)cc1,Ki,[1],31.6 nM
same,Ki,[5],126 nM
same,Ki,[6],251 nM
O=C(O)c1ccccc1Oc1ncncc1NS(=O)(=O)c1ccc(Cl)c(Cl)c1,Ki,[1],398 nM
CS(=O)(=O)Nc1cc(Cl)ccc1Oc1ccccc1C(=O)O,Ki,[1],398 nM
O=C(O)c1cncc(Oc2ncc(Cl)cc2NS(=O)(=O)c2ccc(Cl)c(Cl)c2)c1,Ki,[1],10 nM
same,inhibition,[2],17%
same,inhibition,[3],0%
same,logD,[4],-0.67
CS(=O)(=O)c1ccc(Oc2ccccc2C(=O)O)c(NS(=O)(=O)c2ccc(Cl)cc2)c1,Ki,[1],> 3160 nM
O=C(O)c1ccccc1Oc1ccc(Cl)cc1NS(=O)(=O)c1ccc(Cl)c(Cl)c1,bioavailability,[8],70%
same,half-life,[9],6.5 h
same,half-life,[11],5.9 h
same,clearance,[10],0.6 mL/min/kg
same,Vd,Rattus norvegicus,0.2 L/kg
same,IC50,Cytochrome P450 1A2,39800 nM
same,IC50,Cytochrome P450 2C19,11000 nM
same,IC50,Cytochrome P450 2C9,4170 nM
same,IC50,Cytochrome P450 2D6,53700 nM
same,IC50,Cytochrome P450 3A4,10000 nM
same,Ki,[12],398 nM
same,IC50,[13],631 nM
N#Cc1ccc(Oc2ccccc2C(=O)O)c(NS(=O)(=O)c2ccc(Cl)cc2)c1,Ki,[1],63.1 nM
same,Ki,[7],1000 nM
O=C(O)c1c(F)cccc1Oc1ccc(C(F)(F)F)cc1NS(=O)(=O)c1ccc(Cl)cc1,Ki,[1],126 nM
same,Ki,[5],126 nM
same,Ki,[6],1000 nM
O=C(O)c1ccccc1Oc1ccc(Cl)cc1NS(=O)(=O)c1ccc(Cl)cc1,Ki,[1],20 nM
same,inhibition,[14],65%
same,Ki,[7],158 nM
O=C(O)c1ccc(Oc2ncc(Cl)cc2NS(=O)(=O)c2ccc(Cl)c(Cl)c2)cc1,Ki,[1],3.16 nM
same,logD,[4],0.4
Cc1ncccc1Oc1ncc(Cl)cc1NS(=O)(=O)c1ccc(Cl)c(Cl)c1,Ki,[1],10 nM
same,inhibition,[2],72%
same,inhibition,[3],50%
same,logD,[4],2.7
same,bioavailability,[8],75%
same,half-life,[9],0.8 h
same,half-life,[11],2.3 h
same,clearance,[10],4.3 mL/min/kg
same,Vd,Rattus norvegicus,0.34 L/kg
same,IC50,[15],> 31600 nM
same,IC50,Cytochrome P450 1A2,> 100000 nM
same,IC50,Cytochrome P450 2C19,22400 nM
same,IC50,Cytochrome P450 2C9,1350 nM
same,IC50,Cytochrome P450 2D6,> 100000 nM
same,IC50,Cytochrome P450 3A4,19500 nM
same,Ki,[12],1260 nM
same,Activity,[16],40%
N#Cc1ccc(Oc2ncc(Cl)cc2NS(=O)(=O)c2ccc(Cl)c(Cl)c2)cn1,Ki,[1],15.8 nM
same,logD,[4],2.12
Cc1ccc(NS(=O)(=O)c2ccc(Cl)cc2)c(Oc2ccccc2C(=O)O)c1,Ki,[1],631 nM
same,Ki,[17],631 nM
O=C(O)c1ccccc1Oc1nccnc1NS(=O)(=O)c1ccc(Cl)c(Cl)c1,Ki,[1],794 nM
O=C(O)c1ccccc1Oc1ccc(F)cc1NS(=O)(=O)c1ccc(Cl)cc1,Ki,[1],39.8 nM
same,inhibition,[14],52%
same,Ki,[7],251 nM
Cc1ncccc1Oc1ncc(C#N)cc1NS(=O)(=O)c1ccc(Cl)c(Cl)c1,Ki,[1],50.1 nM
same,inhibition,[2],43%
same,inhibition,[3],12%
same,logD,[4],1.5
O=C(O)c1ccccc1Oc1cccc(F)c1NS(=O)(=O)c1ccc(Cl)cc1,Ki,[1],> 3160 nM
same,Ki,[17],> 3160 nM
O=C(O)c1c(F)cccc1Oc1ncc(Cl)cc1NS(=O)(=O)c1ccc(Cl)c(Cl)c1,Ki,[1],2 nM
Cc1cccc(NS(=O)(=O)c2ccc(Cl)cc2)c1Oc1ccccc1C(=O)O,Ki,[1],> 3160 nM
same,Ki,[7],> 3160 nM
O=C(NCCO)c1ccccc1Oc1ncc(Cl)cc1NS(=O)(=O)c1ccc(Cl)c(Cl)c1,Ki,[1],25.1 nM
same,inhibition,[2],31%
same,inhibition,[3],0%
same,logD,[4],2.1
same,bioavailability,[8],37%
same,half-life,[9],1.1 h
same,clearance,[10],13 mL/min/kg
same,Vd,Rattus norvegicus,0.47 L/kg
same,IC50,[15],> 63100 nM
same,Ki,[12],1580 nM
same,Activity,[16],< 10%
